Assay outcomes: PubChem BioAssay, several laboratories
AP ELISA ortho – orthogonal test for alternative complement pathway inhibitors; inhibition, % at 5 µM; hit rate 0.08% among 62,000; AID 1235; Human serum alternative complement pathway, LPS-coated ELISA, C3 deposition; tested in compound mixtures;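 active = inhibition above 30% in each of the two pooled mixtures holding the compound, so the lower value exceeds 30%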;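 also: 0% = serum in Mg-EGTA without compound and 100% = EDTA serum blank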
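Assay system: human serum alternative complement pathway, C3 deposition on LPS-coated wells; Dosing: 5 µM per compound in ten-compound mixtures; Detection: Anti-C3 ELISA, OD 450 nm; Buffer or medium: Mg2+-EGTA GVB++ buffer containing human serum at 1:15 dilution; Timing: 1 h at 37 °C; Replication: two different pools per compound.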
E coli WT exp – blocks growth of wild type E. coli BW25113. OD600 absorbance. growth inhibition, % at 100 µM. hit rate 0.15% among 98,000. AID 710;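 active = growth inhibition above about 50% at one test dose, limit read from the data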;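 also: growth measured after 20 h incubation at 37 °C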
Ec RNAP inh – Escherichia coli RNA polymerase inhibition; hit rate 0.2% among 62,000; AID 559; inhibition, %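 (tested at 10 µM)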; E. coli RNA polymerase, fluorescence transcription assay; in the data active = inhibition above about 20%;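 also: 0% = enzyme without compound and 100% = no enzyme blank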
Ecoli tolC – blocks growth of E. coli BW25113 tolC mutant; growth inhibition, % at 10 µM (by protocol); hit rate 2.2% among 65,000; OD615;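 active = growth inhibition at or above a cutoff equal to the mean over every tested compound plus 3 SD, cut at about 60% in these data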;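 also: growth measured after 20 h incubation at 37 °C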
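test system = E. coli BW25113 ΔtolC::kan bacteria | medium = LB with kanamycin 50 µg/mL | signal = OD at 615 nm | schedule = 37 °C, 20 h exposure | evaluation = % inhibition of E. coli growth | compound dosing = one dose of 10 µM final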
BAP1 inh – blocks human BAP1 ubiquitin-AMC hydrolysis. recombinant BAP1, Ub-AMC hydrolysis fluorescence kinetic; stronger effect = lower value. calls only at 20 µM. hit rate 0.48% among 72,000. AID 436;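 active = activity remaining at or below 50% of control, provided the compound also passes the data quality filters; inactive = the rest, including low values that fail the filters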;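 also: 100% = DMSO wells rate and 0% = substrate alone blank rate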
MMP13 inh – MMP13 (human) collagenase inhibition. hit rate 0.07% among 65,000. inhibition, % at 4 µM. P45452. MMP-13 fTHP FRET cleavage, Mca fluorescence;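 active = inhibition above the mean of compound-free control plate wells plus 3 SD, cut at about 14% in these data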;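 also: 0% = DMSO wells and 100% = wells with reference MMP-13 inhibitor after basal subtraction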
Active calls of the source: *; i = inactive; / = no result shown. This excerpt belongs to a sample that is enriched for hits.

SMILES	AP ELISA ortho	E coli WT exp	Ec RNAP inh	Ecoli tolC	BAP1 inh	MMP13 inh
Cc1cccc(-c2noc(CN(C(=O)CCc3ccccc3)C(C)C)n2)c1	20	0	1	76*	i	-4
Cc1cccc(N2CCN(C(=O)Cc3c(C(=O)O)[nH]c4ccc(Cl)cc34)CC2)c1C	13	0	-6	87*	i	4
Cc1ccc(Cl)cc1NC(=O)COc1cc(C)c(Cl)c(C)c1	/	/	/	/	i	/
O=C(CSc1nc2ccccc2o1)Nc1nc2ccccc2s1	33	-4	10	33	i	1
Cc1ccc(NC(=O)COc2ccc([N+](=O)[O-])cc2)c(Br)c1	/	/	/	/	i	/
O=c1oc2ccc([N+](=O)[O-])cc2cc1-c1csc(Nc2ccccc2F)n1	/	/	/	/	i	/
O=C(NCc1ccco1)c1ccccc1NS(=O)(=O)c1ccc(Br)s1	/	13	/	/	/	/
Cc1cc(C(=O)OCC(=O)c2ccc(Br)s2)c(C)o1	10	-1	5	20	i	-7
COc1ccc(S(=O)(=O)Nc2ccccc2C(F)(F)F)cc1	8	2	0	9	i	12
Cc1ccc(-n2c(N)c(C(N)=O)sc2=S)c(C)c1	-4	1	14	10	i	0
Cc1cccc(OCCCCc2c(C)n[nH]c2C)c1C	18	10	8	100*	i	7
COc1cc2nc(-c3ccc4c(c3)C(=O)N(c3ccccc3OC)C4=O)oc(=O)c2cc1OC	/	/	/	/	i	/
COC(=O)c1[nH]c2cccc(OC)c2c1NC(=O)CN1CC2(C)CC1CC(C)(C)C2 (centres undefined)	4	-4	7	62*	i	-25
N#Cc1c(NC(=O)CSc2n[nH]c(Cc3ccccc3)n2)oc(-c2ccccc2)c1-c1ccccc1	3	-13	11	64*	/	2
O=[N+]([O-])c1ccccc1Oc1cccc(Oc2ccccc2[N+](=O)[O-])c1	/	/	/	/	i	/
Clc1ccc(OCc2nn3c(C4CCCCC4)nnc3s2)cc1	5	-7	4	97*	i	-2
Oc1c(Br)cc(Br)cc1/C=N/c1nc2c(s1)CCCC2	/	67*	/	/	/	/
CCCn1c2c(c(O)c(C(=O)Nc3ccc(C)cn3)c1=O)CCCC2	2	/	11	-4	i	3
Cc1ccc(C(=O)/C=C/Nc2ccccc2C(N)=O)cc1	/	5	/	/	/	/
O=C(N1CCN(c2ccccc2F)CC1)C12CC3CC(CC(C3)C1)C2	19	10	6	89*	i	-2
CC1CCCC(C)N1C(=O)CN1C(=O)C(C)(C)Oc2ccc(C(=O)NC3CCCC3)cc21 (centres undefined)	25	8	6	-10	i	-1
C=C(C)COc1ccc(-c2[nH]ncc2Oc2cccc(OC)c2)c(O)c1	-6	13	9	100*	i	-6
O=C(Nc1ccc(Cl)cc1)NC1CCCC1Cc1ccco1 (centres undefined)	7	23	-6	100*	i	-14
O=S(=O)(Nc1cccc2ncccc12)c1cccs1	2	-2	1	99*	i	-2
C=CCn1c(CCNC(=O)c2cccs2)nnc1SCC(=O)Nc1cccc(F)c1	/	3	/	/	/	/
SMILES	AP ELISA ortho	E coli WT exp	Ec RNAP inh	Ecoli tolC	BAP1 inh	MMP13 inh
COc1cc(-c2nnc(-c3ccco3)o2)ccc1OCc1ccccc1	4	-12	4	96*	/	-161
Cc1ccc(Nc2nc(N)nc(CN3CCN(c4ccccc4)CC3)n2)cc1Cl	21	-1	10	77*	i	-3
Cc1ccccc1CSc1nc2n(n1)C(c1cccs1)C1=C(CCCC1=O)N2 (centres undefined)	8	-12	8	100*	i	2
Cc1cc(N2CCN(c3ccccc3)CC2)nc(-c2ccccc2)n1	3	-25	4	77*	i	4
COc1ccc(OC)c(C(=O)COC(=O)c2cc(C)oc2C)c1	12	-4	7	61*	i	0
Cc1ccc(NC(=O)CN(C)S(=O)(=O)c2cccc3nsnc23)cc1Cl	2	-9	6	74*	i	8
COCCCNc1nc2c(c(=O)n(C)c(=O)n2C)n1Cc1ccccc1Cl	/	/	/	/	i	/
Cc1ccc(-c2noc(CN(C(=O)c3cccc(Br)c3)C(C)C)n2)cc1	7	0	-3	78*	i	5
CCOC(=O)c1cnc(-n2cc(C)cn2)nc1Nc1ccccc1OCC	11	3	6	68*	i	7
O=C1c2ccccc2C(=O)N1CCC(c1ccc(F)cc1)c1ccco1 (centres undefined)	12	4	0	77*	i	5
CN(c1ccccc1)C(c1ccc(F)cc1)c1nnnn1CC1CCCO1 (centres undefined)	19	-1	6	-1	i	-2
COc1ccccc1C(=O)Nc1nnc(-c2ccc3c(c2)CCCC3)o1	14	-10	7	98*	i	1
CCOc1cccc(NC(=O)C2CC(=O)N(C)C(=Nc3cccc(F)c3)S2)c1 (centres undefined)	3	-2	7	88*	i	5
O=C(NCc1ccc2c(c1)OCO2)c1cccc(C(=O)NCc2ccc3c(c2)OCO3)c1	17	-7	3	-2	i	21*
COc1ccc(N(CC(=O)Nc2ccc(OC)c(Cl)c2)S(=O)(=O)c2c(C)noc2C)cc1	5	-3	3	7	i	9
CN(C)S(=O)(=O)N(CC(=O)N(Cc1ccccc1)Cc1ccccc1)c1ccccc1	/	-4	/	/	/	/
COc1nc(N)nc(N2CCOCC2)n1	5	-4	3	-18	i	15*
Cc1cc(Nc2ccc(Cl)cc2)c2ccc3ccccc3c2n1	/	/	/	/	i	/
Cc1ccc2nc(NC(=O)CNS(=O)(=O)c3ccc(Br)s3)sc2c1	12	-12	7	61*	i	1
CC1=C(C(=O)OC2CCCCC2)C(c2ccc(C)o2)C2=C(CC(C)(C)CC2=O)N1 (centres undefined)	5	-3	6	8	i	0
CC(C)Oc1cccc(C(=O)Nc2ccc(Cl)c(-c3nc4ncccc4o3)c2)c1	/	/	/	/	i	/
O=C(Nc1cccc(C(F)(F)F)c1)N1CCC(c2nc(-c3ccc(F)cc3)no2)CC1	-30	-1	-1	89*	i	2
O=C(CSc1nnc(Cc2cccs2)n1Cc1ccco1)Nc1cc(Cl)cc(Cl)c1	-10	-24	11	91*	i	2
CCCCSc1nc2c(c(=O)[nH]1)C1(CCCCC1)Cc1ccccc1-2	/	/	/	/	i	/
COc1cc2c3c(c1)C1(C(=O)N3C(C)(C)C=C2C)C(C#N)=C(N)Oc2cc(O)ccc21 (centres undefined)	0	7	4	65*	i	-2
CCOc1cc(S(=O)(=O)n2cc(-c3ccc(F)cc3)c(N)n2)cc(OCC)c1OCC	-2	-7	11	63*	i	-2
COc1ccc(CNC(=O)c2nn3c(c2Cl)NC(c2cccs2)CC3C(F)(F)F)cc1 (centres undefined)	/	/	/	/	i	/
CCc1cccc(NC(=O)c2ccc(NS(=O)(=O)c3c(C)noc3C)cc2)c1	-7	14	-6	77*	i	1
Oc1ccccc1-c1cc(-c2cccc(F)c2)n[nH]1	3	24	7	100*	i	0
